Key:
[1] = tested on: LNCaP; test: Antiproliferative activity against human LNCAP cells assessed as reduction in cell viability after 96 hrs by MTT assay; format: functional, cell-based
Procedure, shortened: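 LNCaP cells in RPMI-1640 with 10% FCS, penicillin/streptomycin, 37°C, 5% CO2; seeded 4000 cells/well, adhered overnight. Medium replaced with fresh medium carrying nine half-log concentrations up to 100 μM (DMSO 1:100) or DMSO control, triplicate, 96 h. MTT, formazan dissolved in acidified isopropanol, A540; viability vs DMSO; absolute IC50 by non-linear regression, mean of three independent experiments.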

[2] = tested on: LNCaP; test: Potency index, ratio of IC50 for bicalutamide to IC50 for test compound for antiproliferative activity against human LNCAP cells incubated for 96 hrs by MTT assay; format: functional
[3] = tested on: PC-3; test: Antiproliferative activity against human PC3 cells assessed as reduction in cell viability after 96 hrs by MTT assay; format: functional, cell-based; conditions: PC-3, 96 h
Procedure, shortened: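 PC3 cells grown in DMEM with 10% FCS, seeded at 4000 cells/well, adhered overnight, then medium replaced with medium containing nine concentrations from 0.1 to 100 μM (1:100 dilution of DMSO stocks) or DMSO control, in triplicate, for 96 h. MTT read-out: formazan dissolved in acidified isopropanol, absorbance at 540 nm; viability normalised to DMSO; IC50 from triplicate means.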

[4] = tested on: LNCaP; test: Potency index, ratio of IC50 for enzalutamide to IC50 for test compound for antiproliferative activity against human LNCAP cells incubated for 96 hrs by MTT assay; format: functional
[5] = tested on: VCaP; test: Antiproliferative activity against human VCaP cells assessed as reduction in cell viability after 96 hrs by MTS assay; format: functional, cell-based
Procedure, shortened: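 VCaP cells in DMEM with 10% FCS, exposed for 96 h in triplicate to nine concentrations from 0.1 to 100 μM or DMSO. Because adherence is poor, only half the medium was exchanged for medium carrying compound at a 1:50 dilution. Viability by MTS, absorbance at 490 nm after 1 and 2 h, normalised to DMSO; IC50 from triplicate means.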

[6] = biological target: T1, Androgen receptor (Homo sapiens) (UniProt P10275); test: Antagonist activity at androgen receptor in human LNCAP cells assessed as reduction in PSA expression after 24 hrs by qPCR analysis; format: cell-based
T1 sequence (whole entry): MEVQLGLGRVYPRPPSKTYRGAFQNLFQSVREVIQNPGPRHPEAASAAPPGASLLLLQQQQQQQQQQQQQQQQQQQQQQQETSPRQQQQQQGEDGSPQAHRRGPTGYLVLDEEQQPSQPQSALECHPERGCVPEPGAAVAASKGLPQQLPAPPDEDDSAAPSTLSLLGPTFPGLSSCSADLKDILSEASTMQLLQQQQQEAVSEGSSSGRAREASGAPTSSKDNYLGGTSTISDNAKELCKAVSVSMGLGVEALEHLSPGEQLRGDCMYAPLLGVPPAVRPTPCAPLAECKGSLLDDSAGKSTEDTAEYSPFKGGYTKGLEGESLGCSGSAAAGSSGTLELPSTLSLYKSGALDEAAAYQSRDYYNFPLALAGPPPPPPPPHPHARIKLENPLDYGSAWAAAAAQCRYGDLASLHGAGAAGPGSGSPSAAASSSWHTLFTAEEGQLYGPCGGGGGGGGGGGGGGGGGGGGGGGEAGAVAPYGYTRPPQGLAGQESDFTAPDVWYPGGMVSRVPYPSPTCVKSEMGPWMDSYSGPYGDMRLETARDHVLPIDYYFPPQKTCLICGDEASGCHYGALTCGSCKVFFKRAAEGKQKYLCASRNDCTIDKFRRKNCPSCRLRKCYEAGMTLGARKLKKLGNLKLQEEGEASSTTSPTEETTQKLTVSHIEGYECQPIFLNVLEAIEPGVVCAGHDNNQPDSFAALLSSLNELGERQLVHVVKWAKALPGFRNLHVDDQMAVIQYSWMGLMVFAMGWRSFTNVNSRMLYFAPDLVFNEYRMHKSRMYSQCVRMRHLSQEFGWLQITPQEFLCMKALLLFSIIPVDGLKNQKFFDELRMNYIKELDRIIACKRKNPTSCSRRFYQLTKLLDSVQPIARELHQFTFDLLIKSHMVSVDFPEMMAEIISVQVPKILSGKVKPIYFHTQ
Procedure, shortened: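 LNCaP cells seeded in 6-well plates in RPMI and allowed 24 h to adhere, then exposed to 5, 10, 50 and 100 μM for 24 h; untreated and DMSO (1:100) wells as negative controls. RNA extracted with TRI-reagent, reverse-transcribed, qPCR run in triplicate for PSA with AR, GAPDH, RPL19 and β-actin as housekeeping genes; relative expression by ΔΔCT.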

CC(CS(=O)(=O)c1ccc(C(F)(F)F)cc1)C(=O)Nc1ccc(C#N)c(C(F)(F)F)c1 (racemic)
IC50 [1]: 58 µM

CC(CS(=O)(=O)c1ccc(F)cc1)C(=O)Nc1ccc([N+](=O)[O-])cc1C(F)(F)F (racemic)
IC50 [1]: 4.05 µM

CC(CS(=O)(=O)c1cc(C(F)(F)F)cc(C(F)(F)F)c1)C(=O)Nc1ccc(C#N)c(C(F)(F)F)c1 (racemic)
IC50 [1]: 6.16 µM

CC(CSc1cc(C(F)(F)F)cc(C(F)(F)F)c1)(Sc1cc(C(F)(F)F)cc(C(F)(F)F)c1)C(=O)Nc1ccc([N+](=O)[O-])cc1C(F)(F)F (racemic)
Ratio IC50 [2]: >40
IC50 [3]: 0.91 µM
IC50 [1]: 0.43 µM
Ratio IC50 [4]: >3
IC50 [5]: 0.18 µM
inhibition [6]: Dose-dependent effect

CC(CSc1cccc(OC(F)(F)F)c1)C(=O)Nc1ccc(C#N)c(C(F)(F)F)c1 (racemic)
IC50 [1]: 115 µM

CC(CS(=O)(=O)c1ccc(C(F)(F)F)cc1)C(=O)Nc1ccc([N+](=O)[O-])c(C(F)(F)F)c1 (racemic)
IC50 [1]: 3.31 µM

CC(CSc1ccc(C(F)(F)F)cc1)C(=O)Nc1ccc([N+](=O)[O-])c(C(F)(F)F)c1 (racemic)
IC50 [1]: 4.41 µM

CC(CS(=O)(=O)c1cc(C(F)(F)F)cc(C(F)(F)F)c1)C(=O)Nc1ccc([N+](=O)[O-])c(C(F)(F)F)c1 (racemic)
IC50 [1]: 12.2 µM

CC(CS(=O)(=O)c1ccc(F)cc1)C(=O)Nc1ccc([N+](=O)[O-])c(C(F)(F)F)c1 (racemic)
IC50 [3]: 112 µM
IC50 [1]: 2.67 µM
IC50 [5]: 8.21 µM
inhibition [6]: Dose-dependent effect

CC(CS(=O)(=O)c1cc(C(F)(F)F)cc(C(F)(F)F)c1)C(=O)Nc1ccc(C#N)cc1C(F)(F)F (racemic)
IC50 [1]: 9.56 µM

CC(CSc1ccc(F)cc1)C(=O)Nc1ccc([N+](=O)[O-])cc1C(F)(F)F (racemic)
IC50 [1]: 43.2 µM

CC(CSc1ccc(C(F)(F)F)cc1)C(=O)Nc1ccc([N+](=O)[O-])cc1C(F)(F)F (racemic)
IC50 [1]: 54.3 µM

CC(CS(=O)(=O)c1ccc(C(F)(F)F)cc1)C(=O)Nc1ccc(C#N)cc1C(F)(F)F (racemic)
IC50 [1]: 28.8 µM

CC(CSc1ccc(C(F)(F)F)cc1)(Sc1ccc(C(F)(F)F)cc1)C(=O)Nc1ccc(C#N)c(C(F)(F)F)c1 (racemic)
IC50 [3]: 5.45 µM
IC50 [1]: 1.68 µM
IC50 [5]: 0.13 µM
inhibition [6]: Dose-dependent effect

C[C@](O)(CS(=O)(=O)c1ccc(F)cc1)C(=O)Nc1ccc(C#N)c(C(F)(F)F)c1 [(R)-BICALUTAMIDE]
IC50 [3]: 92.6 µM
IC50 [1]: 20.4 µM
IC50 [5]: 5.96 µM

CNC(=O)c1ccc(N2C(=S)N(c3ccc(C#N)c(C(F)(F)F)c3)C(=O)C2(C)C)cc1F [ENZALUTAMIDE]
IC50 [3]: 15.1 µM
IC50 [1]: 1.31 µM
IC50 [5]: 3.66 µM

CC(CS(=O)(=O)c1cccc(OC(F)(F)F)c1)C(=O)Nc1ccc(C#N)c(C(F)(F)F)c1 (racemic)
IC50 [1]: 13.2 µM

CC(CS(=O)(=O)c1ccc(F)cc1)C(=O)Nc1ccc(C#N)c(C(F)(F)F)c1 (racemic)
IC50 [1]: 115 µM

CC(CS(=O)(=O)c1ccc(C(F)(F)F)cc1)C(=O)Nc1ccc([N+](=O)[O-])cc1C(F)(F)F (racemic)
IC50 [1]: 26.3 µM

CC(CS(=O)(=O)c1cc(C(F)(F)F)cc(C(F)(F)F)c1)C(=O)Nc1ccc([N+](=O)[O-])cc1C(F)(F)F (racemic)
IC50 [1]: 3.08 µM

CC(CSc1ccc(F)cc1)C(=O)Nc1ccc(C#N)c(C(F)(F)F)c1 (racemic)
IC50 [1]: 8.69 µM

CC(CSc1cc(C(F)(F)F)cc(C(F)(F)F)c1)C(=O)Nc1ccc(C#N)cc1C(F)(F)F (racemic)
IC50 [1]: 4.57 µM

CC(CSc1cc(C(F)(F)F)cc(C(F)(F)F)c1)C(=O)Nc1ccc([N+](=O)[O-])cc1C(F)(F)F (racemic)
IC50 [1]: 43.7 µM

CC(CSc1ccc(F)cc1)C(=O)Nc1ccc([N+](=O)[O-])c(C(F)(F)F)c1 (racemic)
IC50 [1]: 27.2 µM

— ChEMBL document CHEMBL4339184, “Discovery of deshydroxy bicalutamide derivatives as androgen receptor antagonists” (Eur J Med Chem, 2019)
